Experimental data published in ChEMBL document CHEMBL1795311, “Synthesis, antiproliferative activity, and mechanism of action of a series of 2-{[(2E)-3-phenylprop-2-enoyl]amino}benzamides” (Eur J Med Chem, 2011).

How the values were obtained:
[1] = test system: K562; experiment: Antiproliferative activity against human K562 cells at 10 uM after 48 hrs by trypan blue assay; assay type: functional; details: K562, 48 h, read-out: GI
[2] = test system: K562; experiment: Growth inhibition of human K562 cells after 48 hrs by trypan blue assay; assay type: functional, cell-based; details: K562, 48 h
[3] = test system: CCRF-CEM; experiment: Growth inhibition of human CCRF-CEM cells after 48 hrs by SRB assay; assay type: functional
Method in brief: (§1)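 NCI DTP panel cells grown in RPMI 1640 with 5% FBS and 2 mM L-glutamine, preincubated 24 h, then given five concentrations (10-fold or ½-log dilutions from DMSO stock) for 48 h at 37 °C. Cells fixed with TCA, stained with SRB, absorbance read at 515 nm, with time-zero plates as reference.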

[4] = test system: HL-60; experiment: Growth inhibition of human HL60 cells after 48 hrs by SRB assay; assay type: functional; details: HL-60, 48 h; method in brief: as §1
[5] = test system: K562; experiment: Growth inhibition of human K562 cells after 48 hrs by SRB assay; assay type: functional; details: K562, 48 h; method in brief: as §1
[6] = test system: MOLT-4; experiment: Growth inhibition of human MOLT4 cells after 48 hrs by SRB assay; assay type: functional; details: MOLT-4, 48 h; method in brief: as §1
[7] = test system: A549; experiment: Growth inhibition of human A549 cells after 48 hrs by SRB assay; assay type: functional; details: A549, 48 h; method in brief: as §1
[8] = test system: EKVX; experiment: Growth inhibition of human EKVX cells after 48 hrs by SRB assay; assay type: functional; method in brief: as §1
[9] = test system: HOP-62; experiment: Growth inhibition of human HOP62 cells after 48 hrs by SRB assay; assay type: functional; details: HOP-62, 48 h; method in brief: as §1
[10] = test system: HOP-92; experiment: Growth inhibition of human HOP92 cells after 48 hrs by SRB assay; assay type: functional; details: HOP-92, 48 h; method in brief: as §1
[11] = test system: NCI-H226; experiment: Growth inhibition of human NCI-H226 cells after 48 hrs by SRB assay; assay type: functional; details: NCI-H226, 48 h; method in brief: as §1
[12] = test system: NCI-H23; experiment: Growth inhibition of human NCI-H23 cells after 48 hrs by SRB assay; assay type: functional; details: NCI-H23, 48 h; method in brief: as §1
[13] = test system: NCI-H460; experiment: Growth inhibition of human NCI-H460 cells after 48 hrs by SRB assay; assay type: functional; details: NCI-H460, 48 h; method in brief: as §1
[14] = test system: NCI-H522; experiment: Growth inhibition of human NCI-H522 cells after 48 hrs by SRB assay; assay type: functional; details: NCI-H522, 48 h; method in brief: as §1
[15] = test system: COLO 205; experiment: Growth inhibition of human COLO205 cells after 48 hrs by SRB assay; assay type: functional; details: COLO 205, 48 h; method in brief: as §1
[16] = test system: HCC 2998; experiment: Growth inhibition of human HCC2998 cells after 48 hrs by SRB assay; assay type: functional; details: HCC 2998, 48 h; method in brief: as §1
[17] = test system: HCT-116; experiment: Growth inhibition of human HCT116 cells after 48 hrs by SRB assay; assay type: functional; details: HCT-116, 48 h; method in brief: as §1
[18] = test system: HCT-15; experiment: Growth inhibition of human HCT15 cells after 48 hrs by SRB assay; assay type: functional; details: HCT-15, 48 h; method in brief: as §1
[19] = test system: HT-29; experiment: Growth inhibition of human HT-29 cells after 48 hrs by SRB assay; assay type: functional; details: HT-29, 48 h; method in brief: as §1
[20] = test system: KM12; experiment: Growth inhibition of human KM12 cells after 48 hrs by SRB assay; assay type: functional; details: KM12, 48 h; method in brief: as §1
[21] = test system: SW-620; experiment: Growth inhibition of human SW620 cells after 48 hrs by SRB assay; assay type: functional; details: SW-620, 48 h
Method in brief: (§2)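 Run by the NCI Developmental Therapeutics Program: cells in RPMI 1640 with 5% FBS and 2 mM L-glutamine, plated at 5000–40,000 cells/well and grown 24 h before dosing. Drug (DMSO stock) given at five concentrations for 48 h at 37 °C, 5% CO2. Adherent cells fixed with cold TCA, stained with 0.4% SRB and read at 515 nm. GI50, TGI and LC50 taken from the time-zero, control and treated absorbances.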

[22] = test system: SF-268; experiment: Growth inhibition of human SF268 cells after 48 hrs by SRB assay; assay type: functional; details: SF-268, 48 h; method in brief: as §1
[23] = test system: SF-295; experiment: Growth inhibition of human SF295 cells after 48 hrs by SRB assay; assay type: functional; details: SF-295, 48 h; method in brief: as §1
[24] = test system: SF-539; experiment: Growth inhibition of human SF539 cells after 48 hrs by SRB assay; assay type: functional; details: SF-539, 48 h; method in brief: as §1
[25] = test system: SNB-19; experiment: Growth inhibition of human SNB19 cells after 48 hrs by SRB assay; assay type: functional; details: SNB-19, 48 h; method in brief: as §2
[26] = test system: SNB-75; experiment: Growth inhibition of human SNB75 cells after 48 hrs by SRB assay; assay type: functional; details: SNB-75, 48 h; method in brief: as §2
[27] = test system: U-251; experiment: Growth inhibition of human U251 cells after 48 hrs by SRB assay; assay type: functional; details: U-251, 48 h; method in brief: as §2
[28] = test system: LOX IMVI; experiment: Growth inhibition of human LOXIMVI cells after 48 hrs by SRB assay; assay type: functional; method in brief: as §1
[29] = test system: Malme-3M; experiment: Growth inhibition of human MALME-3M cells after 48 hrs by SRB assay; assay type: functional; method in brief: as §1
[30] = test system: M14; experiment: Growth inhibition of human M14 cells after 48 hrs by SRB assay; assay type: functional; details: M14, 48 h; method in brief: as §1
[31] = test system: MDA-MB-435; experiment: Growth inhibition of human MDA-MB-435 cells after 48 hrs by SRB assay; assay type: functional; details: MDA-MB-435, 48 h; method in brief: as §1
[32] = test system: SK-MEL-2; experiment: Growth inhibition of human SK-MEL-2 cells after 48 hrs by SRB assay; assay type: functional; details: SK-MEL-2, 48 h; method in brief: as §2
[33] = test system: SK-MEL-28; experiment: Growth inhibition of human SK-MEL-28 cells after 48 hrs by SRB assay; assay type: functional; details: SK-MEL-28, 48 h; method in brief: as §2
[34] = test system: SK-MEL-5; experiment: Growth inhibition of human SK-MEL-5 cells after 48 hrs by SRB assay; assay type: functional; details: SK-MEL-5, 48 h; method in brief: as §2
[35] = test system: UACC-257; experiment: Growth inhibition of human UACC257 cells after 48 hrs by SRB assay; assay type: functional; details: UACC-257, 48 h; method in brief: as §2
[36] = test system: UACC-62; experiment: Growth inhibition of human UACC62 cells after 48 hrs by SRB assay; assay type: functional; details: UACC-62, 48 h; method in brief: as §2
[37] = test system: IGROV-1; experiment: Growth inhibition of human IGROV1 cells after 48 hrs by SRB assay; assay type: functional; details: IGROV-1, 48 h; method in brief: as §1
[38] = test system: OVCAR-3; experiment: Growth inhibition of human OVCAR3 cells after 48 hrs by SRB assay; assay type: functional; details: OVCAR-3, 48 h; method in brief: as §1
[39] = test system: OVCAR-4; experiment: Growth inhibition of human OVCAR4 cells after 48 hrs by SRB assay; assay type: functional; details: OVCAR-4, 48 h; method in brief: as §1
[40] = test system: OVCAR-5; experiment: Growth inhibition of human OVCAR5 cells after 48 hrs by SRB assay; assay type: functional; details: OVCAR-5, 48 h; method in brief: as §1
[41] = test system: OVCAR-8; experiment: Growth inhibition of human OVCAR8 cells after 48 hrs by SRB assay; assay type: functional; details: OVCAR-8, 48 h; method in brief: as §1
[42] = test system: NCI/ADR-RES; experiment: Growth inhibition of human NCI/ADR-RES cells after 48 hrs by SRB assay; assay type: functional; method in brief: as §1
[43] = test system: SK-OV-3; experiment: Growth inhibition of human SKOV3 cells after 48 hrs by SRB assay; assay type: functional; details: SK-OV-3, 48 h; method in brief: as §2
[44] = test system: 786-0; experiment: Growth inhibition of human 786-0 cells after 48 hrs by SRB assay; assay type: functional; details: 786-0, 48 h; method in brief: as §1
[45] = test system: A498; experiment: Growth inhibition of human A498 cells after 48 hrs by SRB assay; assay type: functional; details: A498, 48 h; method in brief: as §1
[46] = test system: ACHN; experiment: Growth inhibition of human ACHN cells after 48 hrs by SRB assay; assay type: functional; method in brief: as §1
[47] = test system: CAKI-1; experiment: Growth inhibition of human Caki1 cells after 48 hrs by SRB assay; assay type: functional; details: CAKI-1, 48 h; method in brief: as §1
[48] = test system: SN12C; experiment: Growth inhibition of human SN12C cells after 48 hrs by SRB assay; assay type: functional; method in brief: as §2
[49] = test system: TK-10; experiment: Growth inhibition of human TK10 cells after 48 hrs by SRB assay; assay type: functional; details: TK-10, 48 h; method in brief: as §2
[50] = test system: UO-31; experiment: Growth inhibition of human UO31 cells after 48 hrs by SRB assay; assay type: functional; details: UO-31, 48 h; method in brief: as §2
[51] = test system: PC-3; experiment: Growth inhibition of human PC3 cells after 48 hrs by SRB assay; assay type: functional; details: PC-3, 48 h; method in brief: as §1
[52] = test system: DU-145; experiment: Growth inhibition of human DU145 cells after 48 hrs by SRB assay; assay type: functional; details: DU-145, 48 h; method in brief: as §1
[53] = test system: MCF7; experiment: Growth inhibition of human MCF7 cells after 48 hrs by SRB assay; assay type: functional; details: MCF7, 48 h; method in brief: as §1
[54] = test system: MDA-MB-231; experiment: Growth inhibition of human MDA-MB-231 cells after 48 hrs by SRB assay; assay type: functional; details: MDA-MB-231, 48 h; method in brief: as §1
[55] = Growth inhibition of human Hs 578T cells after 48 hrs by SRB assay; assay type: functional; method in brief: as §1
[56] = test system: BT-549; experiment: Growth inhibition of human BT549 cells after 48 hrs by SRB assay; assay type: functional; details: BT-549, 48 h; method in brief: as §1
[57] = test system: T47D; experiment: Growth inhibition of human T47D cells after 48 hrs by SRB assay; assay type: functional; method in brief: as §2
[58] = test system: MDA-MB-468; experiment: Growth inhibition of human MDA-MB-468 cells after 48 hrs by SRB assay; assay type: functional; details: MDA-MB-468, 48 h; method in brief: as §1

Cc1ccc(NC(=O)/C=C/c2ccccc2)c(C(N)=O)c1
inhibition of growth at 10 µM [1]: 65.4% | IC50 [2]: 5.5 µM | GI50 [3]: 2.36 µM | GI50 [4]: 1.77 µM | GI50 [5]: 1.11 µM | GI50 [6]: 3.56 µM | GI50 [7]: 5.81 µM | GI50 [8]: 5.18 µM | GI50 [9]: 7.74 µM | GI50 [10]: 11.4 µM | GI50 [11]: 7.28 µM | GI50 [12]: 3.38 µM | GI50 [13]: 3.59 µM | GI50 [14]: 2.83 µM | GI50 [15]: 1.84 µM | GI50 [16]: 6.45 µM | GI50 [17]: 3.2 µM | GI50 [18]: 3.77 µM | GI50 [19]: 2.31 µM | GI50 [20]: 2.94 µM | GI50 [21]: 3.3 µM | GI50 [22]: 10.9 µM | GI50 [23]: 3.14 µM | GI50 [24]: 2.05 µM | GI50 [25]: 5.69 µM | GI50 [26]: 3.18 µM | GI50 [27]: 4.13 µM | GI50 [28]: 7.65 µM | GI50 [29]: 7.59 µM | GI50 [30]: 2.35 µM | GI50 [31]: 0.66 µM | GI50 [32]: 4.75 µM | GI50 [33]: 5.24 µM | GI50 [34]: 1.01 µM | GI50 [35]: 17 µM | GI50 [36]: 3.77 µM | GI50 [37]: 4.37 µM | GI50 [38]: 2.18 µM | GI50 [39]: 11.4 µM | GI50 [40]: 8.2 µM | GI50 [41]: 7.49 µM | GI50 [42]: 2.79 µM | GI50 [43]: 2.79 µM | GI50 [44]: 4 µM | GI50 [45]: 5.56 µM | GI50 [46]: 13.5 µM | GI50 [47]: 8.92 µM | GI50 [48]: 9.63 µM | GI50 [49]: 25.8 µM | GI50 [50]: 9.62 µM | GI50 [51]: 3.97 µM | GI50 [52]: 3.66 µM | GI50 [53]: 3.48 µM | GI50 [54]: 7.26 µM | GI50 [55]: 1.94 µM | GI50 [56]: 4.88 µM | GI50 [57]: 4.2 µM | GI50 [58]: 3.12 µM
